Data on ten molecules can be found in ChEMBL document CHEMBL5625173, “Antimycobacterial pyridine carboxamides: From design to in vivo activity” (Eur J Med Chem, 2023).

Values after ≈ are worked out from the molar mass of the structure shown. Active and inactive are the calls of the source. No cut-off for these calls is given here.

In the first data set the test system is Mycolicibacterium smegmatis. Put plainly: Antimycobacterial activity against Mycobacterium smegmatis by alamar blue staining based microplate analysis. Type of data set: functional.
Conditions: not given
The procedure, abridged: (§1)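 Microplate Alamar Blue assay, one of six mycobacterial strains tested (Mtb H37Rv, Mtb H37Ra, M. kansasii, M. avium, M. smegmatis, M. aurum); value reported as MIC.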
In general terms: The colour change of resazurin is a common sign of viable cells or microbes.
For orientation: MIC means the lowest concentration that inhibits growth of the organism. With `O=C(Nc1ccc(C(=O)O)c(O)c1)c1cccc(C(F)(F)F)n1`, the lowest concentration to inhibit growth (MIC) was 250 µg/mL (≈ 766 µM).

`O=C(Nc1ccc(C(=O)O)c(O)c1)c1ccccn1` showed an MIC of 15.6 µg/mL (≈ 60.5 µM).

Regarding `Cc1cc(C(=O)Nc2ccc(C(=O)O)c(O)c2)cc(O)n1`, the minimal inhibitory concentration (MIC) was not below 500 µg/mL.

Molecule `O=C(Nc1ccc(C(=O)O)c(O)c1)c1ccc(Cl)nc1` had a minimal inhibitory concentration (MIC) not below 250 µg/mL.

`Cc1cc(C(=O)Nc2cnccn2)cc(Cl)n1` showed an MIC not below 500 µg/mL.

The molecule `O=C(Nc1cncc(Cl)n1)c1ccc2ccccc2n1` displayed an MIC not below 125 µg/mL.

With `O=C(Nc1ccc(C(=O)O)c(O)c1)c1ccncc1`, the MIC was not below 125 µg/mL.

On to `O=C(Nc1cnccn1)c1ccc(C(F)(F)F)cn1`, for which the MIC is not below 500 µg/mL.

In the case of `Cc1cc(C(=O)Nc2ccc(C(=O)O)c(O)c2)ccn1`, the MIC is not below 125 µg/mL.

In turn, `O=C(O)c1ccc(NC(=O)c2ccc3ccccc3n2)cc1` registered an MIC not below 500 µg/mL.

Another data set relates to Mycolicibacterium aurum. Put plainly: Antimycobacterial activity against Mycobacterium aurum by alamar blue staining based microplate analysis.
Conditions: not given
Type of data set: functional. The procedure, abridged: as §1
`O=C(Nc1ccc(C(=O)O)c(O)c1)c1cccc(C(F)(F)F)n1` had an MIC of 62.5 µg/mL (≈ 192 µM).

For `O=C(Nc1ccc(C(=O)O)c(O)c1)c1ccccn1`, inhibition of growth (MIC) required 62.5 µg/mL (≈ 242 µM).

Molecule `Cc1cc(C(=O)Nc2ccc(C(=O)O)c(O)c2)cc(O)n1` had a minimum inhibitory concentration (MIC) not below 500 µg/mL.

The molecule `O=C(Nc1ccc(C(=O)O)c(O)c1)c1ccc(Cl)nc1` returned an MIC not below 250 µg/mL.

In turn, `Cc1cc(C(=O)Nc2cnccn2)cc(Cl)n1` showed a minimum inhibitory concentration (MIC) not below 500 µg/mL.

On to `O=C(Nc1cncc(Cl)n1)c1ccc2ccccc2n1`, for which the MIC was not below 125 µg/mL.

For the molecule `O=C(Nc1ccc(C(=O)O)c(O)c1)c1ccncc1`, the MIC was not below 125 µg/mL.

`O=C(Nc1cnccn1)c1ccc(C(F)(F)F)cn1` had an MIC not below 500 µg/mL.

Take `Cc1cc(C(=O)Nc2ccc(C(=O)O)c(O)c2)ccn1`: the MIC is not below 125 µg/mL.

For the molecule `O=C(O)c1ccc(NC(=O)c2ccc3ccccc3n2)cc1`, inhibition of growth (MIC) required 62.5 µg/mL (≈ 214 µM).

In a further data set the test system is Mycobacterium tuberculosis. The experiment in a line: Antimycobacterial activity against Mycobacterium tuberculosis H37Rv by alamar blue staining based microplate analysis.
Conditions: not given
Type of data set: functional. The procedure, abridged: (§2)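 Microplate Alamar Blue assay. MIC values read at pH 6.6 (neutral). One acidic-pH test at pH 5.6 is footnoted separately.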
Molecule `O=C(Nc1ccc(C(=O)O)c(O)c1)c1cccc(C(F)(F)F)n1` displayed an MIC of 3.13 µg/mL (≈ 9.59 µM).

In turn, `O=C(Nc1ccc(C(=O)O)c(O)c1)c1ccccn1` yielded a minimal inhibitory concentration (MIC) of 1.56 µg/mL (≈ 6.04 µM).

As for `Cc1cc(C(=O)Nc2ccc(C(=O)O)c(O)c2)cc(O)n1`, the MIC is 6.25 µg/mL (≈ 21.7 µM).

The molecule `O=C(Nc1ccc(C(=O)O)c(O)c1)c1ccc(Cl)nc1` registered a minimal inhibitory concentration (MIC) of 1.56 µg/mL (≈ 5.33 µM).

With `Cc1cc(C(=O)Nc2cnccn2)cc(Cl)n1`, the MIC was more than 100 µg/mL.

The molecule `O=C(Nc1cncc(Cl)n1)c1ccc2ccccc2n1` had an MIC of more than 25 µg/mL.

`O=C(Nc1ccc(C(=O)O)c(O)c1)c1ccncc1` gave an MIC of 3.13 µg/mL (≈ 12.1 µM).

Consider `O=C(Nc1cnccn1)c1ccc(C(F)(F)F)cn1`, for which inhibition of growth (MIC) required 50 µg/mL (≈ 186 µM).

`Cc1cc(C(=O)Nc2ccc(C(=O)O)c(O)c2)ccn1` returned a minimal inhibitory concentration (MIC) of 12.5 µg/mL (≈ 45.9 µM).

In turn, `O=C(O)c1ccc(NC(=O)c2ccc3ccccc3n2)cc1` came in with an MIC of 25 µg/mL (≈ 85.5 µM).

The next data set deals with Mycobacterium avium. The experiment in a line: Antimycobacterial activity against Mycobacterium avium by alamar blue staining based microplate analysis.
Conditions: not given
Type of data set: functional. The procedure, abridged: as §2
The molecule `O=C(Nc1ccc(C(=O)O)c(O)c1)c1cccc(C(F)(F)F)n1` displayed a minimum inhibitory concentration (MIC) of 12.5 µg/mL (≈ 38.3 µM).

Regarding `O=C(Nc1ccc(C(=O)O)c(O)c1)c1ccccn1`, the MIC is more than 100 µg/mL.

In the case of `Cc1cc(C(=O)Nc2ccc(C(=O)O)c(O)c2)cc(O)n1`, the MIC was more than 100 µg/mL.

As for `O=C(Nc1ccc(C(=O)O)c(O)c1)c1ccc(Cl)nc1`, 100 µg/mL (≈ 342 µM) was the least that counted as inhibitory (MIC).

The molecule `Cc1cc(C(=O)Nc2cnccn2)cc(Cl)n1` came in with an MIC of more than 100 µg/mL.

`O=C(Nc1cncc(Cl)n1)c1ccc2ccccc2n1` had an MIC of more than 25 µg/mL.

Regarding `O=C(Nc1ccc(C(=O)O)c(O)c1)c1ccncc1`, the lowest concentration to inhibit growth (MIC) was 100 µg/mL (≈ 387 µM).

For `O=C(Nc1cnccn1)c1ccc(C(F)(F)F)cn1`, the MIC was more than 100 µg/mL.

The molecule `Cc1cc(C(=O)Nc2ccc(C(=O)O)c(O)c2)ccn1` came in with an MIC of more than 100 µg/mL.

`O=C(O)c1ccc(NC(=O)c2ccc3ccccc3n2)cc1` gave an MIC of 25 µg/mL (≈ 85.5 µM).

Tested on in another data set: not listed separately
The experiment in a line: Cytotoxicity against human HepG2 cells assessed as inhibition of cell viability.
Conditions: not given
Type of data set: toxicity, cell-based.
For orientation: IC50 means the midpoint of a concentration-inhibition curve. Consider `O=C(Nc1ccc(C(=O)O)c(O)c1)c1cccc(C(F)(F)F)n1`, for which the IC50 was more than 163 µM.

For `O=C(Nc1ccc(C(=O)O)c(O)c1)c1ccccn1`, the IC50 was more than 1000 µM.

Turning to `Cc1cc(C(=O)Nc2ccc(C(=O)O)c(O)c2)cc(O)n1`, the IC50 was more than 1000 µM.

In the case of `O=C(Nc1ccc(C(=O)O)c(O)c1)c1ccc(Cl)nc1`, the IC50 is more than 1000 µM.

As for `Cc1cc(C(=O)Nc2cnccn2)cc(Cl)n1`, the IC50 was more than 250 µM.

Turning to `O=C(Nc1cncc(Cl)n1)c1ccc2ccccc2n1`, the IC50 was more than 25 µM.

Regarding `O=C(Nc1ccc(C(=O)O)c(O)c1)c1ccncc1`, the IC50 is more than 1000 µM.

With `O=C(Nc1cnccn1)c1ccc(C(F)(F)F)cn1`, the IC50 is more than 146 µM.

As to `Cc1cc(C(=O)Nc2ccc(C(=O)O)c(O)c2)ccn1`, the IC50 was more than 1000 µM.

As for `O=C(O)c1ccc(NC(=O)c2ccc3ccccc3n2)cc1`, the half-maximal inhibitory concentration (IC50) was more than 50 µM.

The test system of the next data set is Mycobacterium tuberculosis. The experiment in a line: Antimycobacterial activity against Mycobacterium tuberculosis H37Rv infected in mouse assessed as reduction in colony formation in spleen at 50 mg/kg administered for 28 days. Type of data set: functional, organism-based. Conditions: time 28.0 day. The procedure, abridged:
(§3)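 Mice infected intranasally with Mtb H37Rv; infection allowed to develop four weeks. Then dosed for 28 days with sodium salt forms as water solution by gastric tube. Lung and spleen CFU determined and compared with untreated control group.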
`O=C(Nc1ccc(C(=O)O)c(O)c1)c1ccc(Cl)nc1`: the outcome was Active.

Tested on in the next data set: not listed separately
The experiment in a line: Selectivity index, ratio of IC50 for cytotoxicity against human HepG2 cells to MIC for antimycobacterial activity against Mycobacterium tuberculosis H37Rv. Type of data set: toxicity, cell-based. The conditions noted are these: read-out: Selectivity Index.
Consider `O=C(Nc1ccc(C(=O)O)c(O)c1)c1cccc(C(F)(F)F)n1`, for which the selectivity ratio worked out at 34.1.

Regarding `O=C(Nc1ccc(C(=O)O)c(O)c1)c1ccccn1`, the selectivity ratio stood at 166.

As for `Cc1cc(C(=O)Nc2ccc(C(=O)O)c(O)c2)cc(O)n1`, the selectivity ratio stood at 46.1.

In the case of `O=C(Nc1ccc(C(=O)O)c(O)c1)c1ccc(Cl)nc1`, the selectivity ratio came out at 188.

For the molecule `O=C(Nc1ccc(C(=O)O)c(O)c1)c1ccncc1`, the selectivity ratio came to 82.5.

Take `Cc1cc(C(=O)Nc2ccc(C(=O)O)c(O)c2)ccn1`: the selectivity ratio turned out to be 21.8.

Consider `O=C(O)c1ccc(NC(=O)c2ccc3ccccc3n2)cc1`, for which the selectivity ratio was more than 0.6.

In another data set the test system is Mycobacterium tuberculosis. Put plainly: Antimycobacterial activity against Mycobacterium tuberculosis H37Rv infected in mouse assessed as reduction in colony formation in lungs at 50 mg/kg administered for 28 days. The conditions noted are these: time 28.0 day. Type of data set: functional, organism-based. The procedure, abridged:
as §3
As to `O=C(Nc1ccc(C(=O)O)c(O)c1)c1ccc(Cl)nc1`, the result was inactive.

Another data set deals with Mycobacterium tuberculosis. Put plainly: Antimycobacterial activity against Mycobacterium tuberculosis H37Ra by alamar blue staining based microplate analysis.
Conditions: not given
Type of data set: functional. The procedure, abridged: as §2
In turn, `O=C(Nc1ccc(C(=O)O)c(O)c1)c1cccc(C(F)(F)F)n1` returned an MIC of 31.2 µg/mL (≈ 95.8 µM).

In the case of `O=C(Nc1ccc(C(=O)O)c(O)c1)c1ccccn1`, the lowest concentration to inhibit growth (MIC) was 250 µg/mL (≈ 968 µM).

`Cc1cc(C(=O)Nc2ccc(C(=O)O)c(O)c2)cc(O)n1`: the MIC was not below 500 µg/mL.

Consider `O=C(Nc1ccc(C(=O)O)c(O)c1)c1ccc(Cl)nc1`, for which it took 125 µg/mL (≈ 427 µM) to inhibit growth (MIC).

`Cc1cc(C(=O)Nc2cnccn2)cc(Cl)n1` had an MIC not below 500 µg/mL.

Turning to `O=C(Nc1cncc(Cl)n1)c1ccc2ccccc2n1`, the MIC is not below 125 µg/mL.

`O=C(Nc1ccc(C(=O)O)c(O)c1)c1ccncc1` registered an MIC not below 125 µg/mL.

Molecule `O=C(Nc1cnccn1)c1ccc(C(F)(F)F)cn1` displayed an MIC not below 500 µg/mL.

In turn, `Cc1cc(C(=O)Nc2ccc(C(=O)O)c(O)c2)ccn1` had an MIC not below 125 µg/mL.

`O=C(O)c1ccc(NC(=O)c2ccc3ccccc3n2)cc1` had an MIC of 31.2 µg/mL (≈ 107 µM).

The test system of a further data set is Mycobacterium kansasii. Put plainly: Antimycobacterial activity against Mycobacterium kansasii by alamar blue staining based microplate analysis.
Conditions: not given
Type of data set: functional. The procedure, abridged: as §1
Regarding `O=C(Nc1ccc(C(=O)O)c(O)c1)c1cccc(C(F)(F)F)n1`, the minimum inhibitory concentration (MIC) is 12.5 µg/mL (≈ 38.3 µM).

Turning to `O=C(Nc1ccc(C(=O)O)c(O)c1)c1ccccn1`, the lowest concentration to inhibit growth (MIC) was 50 µg/mL (≈ 194 µM).

In the case of `Cc1cc(C(=O)Nc2ccc(C(=O)O)c(O)c2)cc(O)n1`, the MIC is more than 100 µg/mL.

As for `O=C(Nc1ccc(C(=O)O)c(O)c1)c1ccc(Cl)nc1`, the lowest concentration to inhibit growth (MIC) was 12.5 µg/mL (≈ 42.7 µM).

`Cc1cc(C(=O)Nc2cnccn2)cc(Cl)n1` returned an MIC of more than 100 µg/mL.

`O=C(Nc1cncc(Cl)n1)c1ccc2ccccc2n1` showed an MIC of more than 25 µg/mL.

The molecule `O=C(Nc1ccc(C(=O)O)c(O)c1)c1ccncc1` displayed an MIC of 50 µg/mL (≈ 194 µM).

As to `O=C(Nc1cnccn1)c1ccc(C(F)(F)F)cn1`, the lowest concentration to inhibit growth (MIC) was 6.25 µg/mL (≈ 23.3 µM).

On to `Cc1cc(C(=O)Nc2ccc(C(=O)O)c(O)c2)ccn1`, for which the MIC was more than 100 µg/mL.

In the case of `O=C(O)c1ccc(NC(=O)c2ccc3ccccc3n2)cc1`, it took 25 µg/mL (≈ 85.5 µM) to inhibit growth (MIC).
